# Assay results published in ChEMBL document CHEMBL1143345, “Towards Gram-negative antivirulence drugs: new inhibitors of HldE kinase” (Bioorg Med Chem, 2009).
# The source made the active and inactive calls. The rule behind the calls is not given here.
# T1: Ribokinase (Escherichia coli K-12, UniProt P0A9J6)
# T1 sequence (P0A9J6 whole entry): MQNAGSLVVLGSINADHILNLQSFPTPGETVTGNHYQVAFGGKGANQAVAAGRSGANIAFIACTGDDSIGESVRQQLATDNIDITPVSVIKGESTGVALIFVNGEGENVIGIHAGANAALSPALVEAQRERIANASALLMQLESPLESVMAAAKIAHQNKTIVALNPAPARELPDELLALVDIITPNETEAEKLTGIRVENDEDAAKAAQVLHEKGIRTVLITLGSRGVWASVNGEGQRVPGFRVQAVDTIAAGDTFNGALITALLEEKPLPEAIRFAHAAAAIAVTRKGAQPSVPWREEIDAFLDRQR
# B1: Ribokinase (Escherichia coli K-12), P0A9J6 (protein)
# chain: MQNAGSLVVLGSINADHILNLQSFPTPGETVTGNHYQVAFGGKGANQAVAAGRSGANIAFIACTGDDSIGESVRQQLATDNIDITPVSVIKGESTGVALIFVNGEGENVIGIHAGANAALSPALVEAQRERIANASALLMQLESPLESVMAAAKIAHQNKTIVALNPAPARELPDELLALVDIITPNETEAEKLTGIRVENDEDAAKAAQVLHEKGIRTVLITLGSRGVWASVNGEGQRVPGFRVQAVDTIAAGDTFNGALITALLEEKPLPEAIRFAHAAAAIAVTRKGAQPSVPWREEIDAFLDRQR
# How the values were obtained:
# Escherichia coli [1] = assay: Activity of Escherichia coli O18:K1 C7 HldE in presence of 50 uM ATP
# Method in brief: (§1)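 His-tagged E. coli O18:K1 C7 HldE kinase steady-state kinetics, pH 7.5 with 1 mM MnCl2, 25 mM KCl, 5% DMSO. H-7-P Km measured at fixed ATP 50 uM or 0.3 uM; ADP formation followed by PK/LDH-coupled NADH fluorescence (ex 360, em 520 nm), read kinetically; values ± SD.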
# Escherichia coli [2] = assay: Activity of Escherichia coli O18:K1 C7 HldE in presence of 0.3 uM ATP; method in brief: as §1
# [3] = Inhibition of Escherichia coli O18:K1 C7 HldE by luminescent assay
# Method in brief: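 His-tagged E. coli O18:K1 C7 HldE (3 nM) pre-incubated 30 min at room temperature with inhibitor (≤5% DMSO). Then H-7-P 0.2 uM and ATP 0.2 uM added for 40 min in pH 7.5 Hepes, 1 mM MnCl2, 25 mM KCl, 0.012% Triton X-100, 1 mM DTT. ATP depletion read by luciferase luminescence; IC50 from 6–10 concentrations, means of three experiments.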
# [4] = Inhibition of Escherichia coli O18:K1 C7 HldE by fluorescent assay
# Method in brief: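 Coupled fluorescent HldE-kinase assay: His-tagged E. coli O18:K1 C7 HldE (66 pM), 30 min inhibitor pre-incubation at room temperature, then H-7-P 1 uM, ATP 50 uM with PK/PEP/LDH/NADH. pH 7.5 Hepes, 1 mM MnCl2, 25 mM KCl, 0.012% Triton X-100, 1 mM DTT. NADH fluorescence read kinetically; Ki derived, substrate levels varied for competition.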
# Escherichia coli [5] = assay: Inhibition of Escherichia coli O18:K1 C7 HldE in presence of D-glycero-D-manno-heptose-7-phosphate by luminescent assay
# Escherichia coli [6] = assay: Inhibition of Escherichia coli O18:K1 C7 HldE in presence of Triton-X100 by luminescent assay
# Ribokinase = molecular target: T1, Ribokinase; assay: Inhibition of Escherichia coli K12 MG1655 ribokinase by luminescent assay
# Method in brief: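 His-tagged E. coli K12 MG1655 ribokinase (0.6 nM) in pH 7.5 Hepes buffer with 1 mM MnCl2, 25 mM KCl, 0.012% Triton X-100, 1 mM DTT. Inhibitor pre-incubated 30 min at room temperature, then D-ribose 3 uM and ATP 3 uM added for 40 min. Remaining ATP detected by luciferase/luciferin luminescence; IC50 fitted from 6–10 concentrations.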
# [7] = Inhibition of Neisseria meningitidis 2C43 HldA by luminescent assay
# Method in brief: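 His-tagged N. meningitidis 2C43 HldA (20 nM) pre-incubated 30 min at room temperature with inhibitor, then H-7-P 0.2 uM and ATP 0.2 uM added for 40 min. Buffer pH 7.5 Hepes, 1 mM MnCl2, 25 mM KCl, 0.012% Triton X-100, 1 mM DTT. Residual ATP measured by luciferase/luciferin luminescence; IC50 fitted from 6–10 concentrations.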
# Escherichia coli [8] = assay: Activity of Escherichia coli O18:K1 C7 HldE in presence of 1.8 uM D-glycero-D-manno-heptose-7-phosphate
# Method in brief: (§2)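 His-tagged HldE, Ni-NTA purified, steady-state kinetics with ATP varied at fixed H-7-P. Conditions are pH 7.5 with 1 mM MnCl2, 25 mM KCl and 5% DMSO in Hepes/Triton X-100/DTT buffer. ADP is detected by a pyruvate kinase/lactate dehydrogenase coupled system, reading NADH fluorescence kinetically (ex 360, em 520 nm). Values ± SD.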
# Neisseria meningitidis = assay: Activity of Neisseria meningitidis 2C43 HldA in presence of 0.2 uM D-glycero-D-manno-heptose-7-phosphate
# Method in brief: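 His-tagged HldA, Ni-NTA purified, at 20 nM with 0.2 µM H-7-P and ATP. Buffer is 50 mM Hepes pH 7.5, 1 mM MnCl2, 25 mM KCl, 0.012% Triton X-100 and 1 mM DTT. Reaction runs 40 min at room temperature. ATP depletion is read by luciferase/D-luciferin luminescence.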
# Escherichia coli [9] = assay: Activity of Escherichia coli O18:K1 C7 HldE in presence of 0.2 uM D-glycero-D-manno-heptose-7-phosphate; method in brief: as §2
# [10] = compound: Nc1ncnc2c1ncn2[C@@H]1O[C@H](COP(=O)(O)OP(=O)(O)OP(=O)(O)O)[C@@H](O)[C@H]1O; assay: Activity of Escherichia coli K12 MG1655 ribokinase in presence of 3 uM D-ribose; details: Escherichia coli K-12
# Method in brief: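 His-tagged ribokinase, Ni-NTA purified, at 0.6 nM with 3 µM D-ribose and ATP. Buffer is 50 mM Hepes pH 7.5, 1 mM MnCl2, 25 mM KCl, 0.012% Triton X-100 and 1 mM DTT. Reaction runs 40 min at room temperature. ATP depletion is read by luciferase/D-luciferin luminescence. Values ± SD.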
molecule,measurement,setting,value
O=P(O)(O)OC[C@@H](O)[C@H]1OC(O)[C@@H](O)[C@@H](O)[C@@H]1O (stereo partly drawn),Km,Escherichia coli [1],0.6 µM
same,Km,Escherichia coli [2],0.23 µM
COc1cccc(-c2nc(C)c(C(=O)N(CC(=O)O)Cc3nc4ccccc4s3)s2)c1,IC50,[3],0.42 µM
Cc1oc(-c2ccccc2)nc1C(=O)N(CC(=O)O)Cc1ccccn1,IC50,[3],51 µM
Cc1oc(-c2ccccc2)nc1C(=O)N(CC(=O)O)Cc1nccs1,IC50,[3],110 µM
Cc1nc(-c2ccccc2)sc1C(=O)N(CC(=O)O)Cc1ccccn1,IC50,[3],52 µM
Cc1nc(-c2ccccc2)oc1C(=O)N(CC(=O)O)Cc1ccccc1N,IC50,[3],> 300 µM
COc1cccc(-c2nc(C)c(C(=O)N(CC(=O)O)Cc3ccccn3)o2)c1,IC50,[3],17 µM
COc1cc(-c2nc(C)c(C(=O)N(CC(=O)O)Cc3nc4ccccc4s3)s2)ccc1N,IC50,[3],0.26 µM
Cc1oc(-c2ccccc2)nc1C(=O)N(CC(=O)O)Cc1cccnc1,IC50,[3],> 300 µM
Cc1oc(-c2ccc(Br)cc2)nc1C(=O)N(CC(=O)O)Cc1ccccn1,IC50,[3],27 µM
CC(=O)Nc1cccc(-c2nc(C(=O)N(CC(=O)O)Cc3ccccn3)c(C)o2)c1,IC50,[3],28 µM
O=C(O)CN(Cc1ccccn1)C(=O)c1ccc(-c2ccccc2)cc1,IC50,[3],> 300 µM
Cc1nc(-c2ccccc2)oc1C(=O)N(CC(=O)O)Cc1ccccn1,Ki,[4],38 µM
same,Activity,Escherichia coli [5],Active
same,Activity,Escherichia coli [6],Active
same,IC50,[3],69 µM
Cc1oc(-c2ccc(C(F)(F)F)cc2)nc1C(=O)N(CC(=O)O)Cc1ccccn1,IC50,[3],142 µM
Cc1oc(-c2ccccc2[N+](=O)[O-])nc1C(=O)N(CC(=O)O)Cc1ccccn1,IC50,[3],141 µM
Cc1nc(-c2ccc(N)c([N+](=O)[O-])c2)sc1C(=O)N(CC(=O)O)Cc1ccccn1,IC50,[3],13 µM
Cc1oc(-c2ccccc2Br)nc1C(=O)N(CC(=O)O)Cc1ccccn1,IC50,[3],44 µM
Cc1oc(-c2ccc([N+](=O)[O-])cc2)nc1C(=O)N(CC(=O)O)Cc1ccccn1,IC50,[3],151 µM
Cc1oc(-c2cccc(-c3ccn[nH]3)c2)nc1C(=O)N(CC(=O)O)Cc1nc2ccccc2s1,IC50,[3],0.11 µM
Cc1nc(-c2cccc([N+](=O)[O-])c2)sc1C(=O)N(CC(=O)O)Cc1nc2ccccc2s1,IC50,[3],0.5 µM
same,IC50,Ribokinase,> 300 µM
same,IC50,[7],75 µM
Cn1nc(-c2ccccc2)cc1C(=O)N(CC(=O)O)Cc1ccccn1,IC50,[3],57 µM
Cc1nc(-c2ccc3[nH]ccc3c2)sc1C(=O)N(CC(=O)O)Cc1nc2ccccc2s1,IC50,[3],0.33 µM
same,IC50,Ribokinase,> 100 µM
same,IC50,[7],8.5 µM
COc1ccc(-c2nc(C(=O)N(CC(=O)O)Cc3ccccn3)c(C)o2)cc1,IC50,[3],75 µM
Cc1oc(-c2cccc(C(F)(F)F)c2)nc1C(=O)N(CC(=O)O)Cc1ccccn1,IC50,[3],35 µM
Cc1oc(-c2cccc(Br)c2)nc1C(=O)N(CC(=O)O)Cc1ccccn1,IC50,[3],10 µM
Cc1oc(-c2ccccc2)cc1C(=O)N(CC(=O)O)Cc1ccccn1,IC50,[3],42 µM
Cc1oc(-c2cccc(NC(=O)C3CC3)c2)nc1C(=O)N(CC(=O)O)Cc1ccccn1,IC50,[3],14 µM
Cc1nc(-c2ccc3ccccc3c2)sc1C(=O)N(CC(=O)O)Cc1nc2ccccc2s1,IC50,[3],0.48 µM
same,IC50,Ribokinase,> 33 µM
same,IC50,[7],12 µM
Cc1oc(-c2ccccc2)nc1C(=O)N(CC(=O)O)Cc1ccccc1,IC50,[3],> 300 µM
Cc1onc(-c2ccccc2)c1C(=O)N(CC(=O)O)Cc1ccccn1,IC50,[3],> 300 µM
Nc1ncnc2c1ncn2[C@@H]1O[C@H](COP(=O)(O)OP(=O)(O)OP(=O)(O)O)[C@@H](O)[C@H]1O,Km,Escherichia coli [8],147 µM
same,Km,Neisseria meningitidis,> 0.4 µM
same,Km,Escherichia coli [9],> 0.8 µM
CC(=O)c1cccc(-c2nc(C)c(C(=O)N(CC(=O)O)Cc3ccccn3)s2)c1,IC50,[3],216 µM
Cc1oc(-c2ccc(N)cc2)nc1C(=O)N(CC(=O)O)Cc1ccccn1,IC50,[3],22 µM
COc1cccc(-c2nc(C(=O)N(CC(=O)O)Cc3ccccn3)c(C)o2)c1,IC50,[3],15 µM
same,IC50,Ribokinase,> 300 µM
same,IC50,[7],> 300 µM
Cc1oc(-c2cccc(N3CCOCC3)c2)nc1C(=O)N(CC(=O)O)Cc1ccccn1,IC50,[3],70 µM
Cc1oc(-c2ccccc2)nc1C(=O)N(CC(=O)O)Cc1ccncc1,IC50,[3],> 300 µM
O=C(O)CN(Cc1ccccn1)C(=O)c1ccc(-c2ccccc2)o1,IC50,[3],100 µM
COc1cccc(-c2nc(C)c(C(=O)N(CC(=O)O)Cc3nc4ccccc4s3)o2)c1,IC50,[3],0.27 µM
same,IC50,Ribokinase,> 300 µM
same,IC50,[7],6 µM
Cc1nc(-c2cccc(S(C)(=O)=O)c2)sc1C(=O)N(CC(=O)O)Cc1nc2ccccc2s1,IC50,[3],75 µM
Cc1oc(-c2ccccc2)nc1C(=O)N(CC(=O)O)Cc1ccco1,IC50,[3],> 300 µM
Cc1oc(-c2cccc([N+](=O)[O-])c2)nc1C(=O)N(CC(=O)O)Cc1ccccn1,IC50,[3],5.8 µM
same,IC50,Ribokinase,> 300 µM
same,IC50,[7],> 300 µM
COc1cccc(-c2nc(C(=O)N(CC(=O)O)Cc3ccc4ccccc4n3)c(C)o2)c1,IC50,[3],12 µM
Cc1oc(-c2ccccc2N)nc1C(=O)N(CC(=O)O)Cc1ccccn1,IC50,[3],31 µM
Cc1oc(-c2cccc(N)c2)nc1C(=O)N(CC(=O)O)Cc1ccccn1,IC50,[3],153 µM
B1,Km,[10],18 µM
